Legend:
Type in all cases: functional
Conditions in all cases: route intraperitoneal
Rattus norvegicus [1] = assay: Hyperglycemic activity in rat assessed as blood glucose level per 100 ml at 70 mg/kg, ip after 90 mins
Method in brief: (§1)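 Narcotized rats, six per experiment; blood sugar measured before and 90 min after intraperitoneal dosing (70 and 100 mg/kg used in study). Glucose determined by o-toluidine reaction in acid medium. Values are mean of six rats ± 2 s. Classed hyper- or hypoglycemic by Student's t test, before vs after, when α < 0.01.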

Rattus norvegicus [2] = assay: Effect on blood glucose level per 100 ml in rat at 70 mg/kg, ip after 90 mins; method in brief: as §1
Rattus norvegicus [3] = assay: Hypoglycemic activity in rat assessed as blood glucose level per 100 ml at 70 mg/kg, ip after 90 mins; method in brief: as §1

SMILES	Activity (Rattus norvegicus [1])	Activity (Rattus norvegicus [3])	other results
CNC(=O)NS(=O)(=O)c1ccc(OC)cc1C	142 mg	–	–
CCNC(=O)NS(=O)(=O)c1ccc(OC)cc1C	135 mg	–	–
CCCNC(=O)NS(=O)(=O)c1ccc(OC)cc1C	135 mg	–	–
CCCNC(=S)NS(=O)(=O)c1ccc(OC)cc1C	153 mg	–	–
COc1ccc(S(=O)(=O)NC(N)=O)c(C)c1	97 mg	–	–
CCOc1ccc(S(=O)(=O)NC(N)=O)c(C)c1	103 mg	–	–
CCCCNC(=S)NS(=O)(=O)c1ccc(OCCC)cc1C	160 mg	–	–
CCCCOc1ccc(S(=O)(=O)NC(=O)NC)c(C)c1	96 mg	–	–
CCCCNC(=O)NS(=O)(=O)c1ccc(OCCCC)cc1C	113 mg	–	–
CCCCNC(=O)NS(=O)(=O)c1ccc(OC)cc1C	–	–	Activity (Rattus norvegicus [2]): 114 mg
COc1ccc(S(=O)(=O)NC(=O)NCc2ccccc2)c(C)c1	–	104 mg	–
CCCCNC(=O)NS(=O)(=O)c1ccc(OCC)cc1C	–	114 mg	–
CCCCNC(=O)NS(=O)(=O)c1ccc(OCCC)cc1C	–	130 mg	–
CCCCOc1ccc(S(=O)(=O)NC(=S)NC)c(C)c1	–	77 mg	–
CCCCCOc1ccc(S(=O)(=O)NC(=O)NCCCC)c(C)c1	79 mg	–	–
CCCCCOc1ccc(S(=O)(=O)NC(=S)NCCCC)c(C)c1	–	129 mg	–
CCCCNC(=O)NS(=O)(=O)c1ccc(NC(C)=O)cc1C	–	112 mg	–
COc1ccc(S(=O)(=O)NC(=S)NCc2ccccc2)c(C)c1	–	97 mg	–
CCCCNC(=S)NS(=O)(=O)c1ccc(OCC)cc1C	–	99 mg	–
CCCCNC(=S)NS(=O)(=O)c1ccc(NC(C)=O)cc1C	–	116 mg	–
CCCCNC(=O)NS(=O)(=O)c1ccc(C)cc1C	–	102 mg	–
CCCCNC(=S)NS(=O)(=O)c1ccc(C)cc1C	–	119 mg	–

Source: ChEMBL document CHEMBL3243949, “Discriminant--analytical investigation on the structural dependence of hyperglycemic and hypoglycemic activity in a series of substituted o-toluenesulfonylthioureas and o-toluenesulfonylureas” (1979)
